The text below walks through data of ChEMBL document CHEMBL4190404, “Synthesis and characterization of amino acid substituted sunitinib analogues for the treatment of AML” (Bioorg Med Chem Lett, 2018).

Series [1] deals with Receptor-type tyrosine-protein kinase FLT3 (Homo sapiens), P36888 [UNDEFINED MUTATION]. In words: Inhibition of FLT3 ITD mutant (unknown origin) using TAMRA-Src- tide as substrate at 1.25 uM after 1 hr by fluorescence polarization assay relative to control. In a few lines: (§1)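 FLT3-ITD kinase inhibition by fluorescence polarization IMAP assay; each compound tested at 12.5 and 1.25 μM; percent inhibition, average of two parallel measurements.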
A general note: Polarisation of emitted light reports the rotation of a fluorescent probe.

The nature of series [2]: n-Octanol-buffer distribution coefficient, log D of the compound at pH 5.5 after 1 hr by shake flask method. Type of series: physicochemical.
In series [3] the test system is Receptor-type tyrosine-protein kinase FLT3 (Homo sapiens), P36888 [UNDEFINED MUTATION]. The series can be described thus: Inhibition of FLT3 ITD mutant (unknown origin) using TAMRA-Src- tide as substrate at 12.5 uM after 1 hr by fluorescence polarization assay relative to control. In short, it runs like this: as §1
Series [4] can be described thus: Dissociation constant, pKa of the compound at 25 to 50 uM by UV spectroscopy. Type of series: physicochemical. In a few lines: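 Carboxyl pKa by automated UV/pH titration with MeOH as co-solvent.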
The nature of series [5]: Apparent partition coefficient, log P of the compound in n-octanol/aqueous mixture at pH 7.4 after 1 hr by shake flask method. It counts as physicochemical.
Series [6] in a line: n-Octanol-buffer distribution coefficient, log D of the compound at pH 7.4 after 1 hr by shake flask method. Type of series: physicochemical.
For series [7] the following is noted: buffer, pH 10.5.
The nature of series [8]: Lipophilicity, chromatographic hydrophobicity index of the compound at pH 1.2 by HPLC method. It counts as physicochemical. As to conditions: buffer. In short, it runs like this: (§2)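 RP-HPLC with buffer/acetonitrile gradient elution; CHI profile at starting pH 10.5, 7.4, 5.5 and 1.2; values given as average of the compound group.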
A short description of series [9]: Aqueous solubility in pH 7.4 phosphate buffer at 120 uM after 24 hrs by HPLC method. Type of series: physicochemical.
The nature of series [10]: Aqueous solubility in pH 5.5 phosphate buffer at 120 uM after 24 hrs by HPLC method. Type of series: physicochemical. Conditions: for solubility at 24 h, 120 µM: phosphate buffer, pH 5.5.
Series [11] in a line: Lipophilicity, chromatographic hydrophobicity index of the compound at pH 5.5 by HPLC method. Type of series: physicochemical. Conditions: buffer. In a few lines:
as §2

Series [12] can be described thus: Lipophilicity, chromatographic hydrophobicity index of the compound at pH 7.4 by HPLC method. Conditions: buffer. Type of series: physicochemical. In short, it runs like this: as §2
The subject of series [13] is MV4-11. In words: Antiproliferative activity against human MV4-11 cells after 72 hrs by Celltiter-Glo luminescent cell viability assay. Type of series: functional, cell-based. Conditions: MV4-11, 72 h. In a few lines: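 MV4-11 leukaemia cells, 72 h proliferation assay, luminescence read-out; IC50 determined from concentration–response.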
For orientation: ATP-based viability assays read luminescence as a measure of living cells.

Each structure is given as a SMILES string. Values after ≈ are worked out from the molar mass of the structure shown.

As a reminder, the inhibition is the percentage by which the read-out fell short of the control. A lower inhibition goes with little suppression. The logD is lipophilicity at a set pH, counting ionised and neutral species. In general, pKa refers to the pH at which an ionisable group is half protonated. As usually defined, the solubility is the dissolved amount per volume that the medium holds. A higher solubility goes with a readily soluble substance. Usually IC50 stands for the concentration at which inhibition is half-maximal. Low readings indicate inhibition by little substance, high ones a need for much substance.

Chain of Receptor-type tyrosine-protein kinase FLT3 (Homo sapiens), P36888 [UNDEFINED MUTATION] (P36888 whole entry, looked up, change not shown): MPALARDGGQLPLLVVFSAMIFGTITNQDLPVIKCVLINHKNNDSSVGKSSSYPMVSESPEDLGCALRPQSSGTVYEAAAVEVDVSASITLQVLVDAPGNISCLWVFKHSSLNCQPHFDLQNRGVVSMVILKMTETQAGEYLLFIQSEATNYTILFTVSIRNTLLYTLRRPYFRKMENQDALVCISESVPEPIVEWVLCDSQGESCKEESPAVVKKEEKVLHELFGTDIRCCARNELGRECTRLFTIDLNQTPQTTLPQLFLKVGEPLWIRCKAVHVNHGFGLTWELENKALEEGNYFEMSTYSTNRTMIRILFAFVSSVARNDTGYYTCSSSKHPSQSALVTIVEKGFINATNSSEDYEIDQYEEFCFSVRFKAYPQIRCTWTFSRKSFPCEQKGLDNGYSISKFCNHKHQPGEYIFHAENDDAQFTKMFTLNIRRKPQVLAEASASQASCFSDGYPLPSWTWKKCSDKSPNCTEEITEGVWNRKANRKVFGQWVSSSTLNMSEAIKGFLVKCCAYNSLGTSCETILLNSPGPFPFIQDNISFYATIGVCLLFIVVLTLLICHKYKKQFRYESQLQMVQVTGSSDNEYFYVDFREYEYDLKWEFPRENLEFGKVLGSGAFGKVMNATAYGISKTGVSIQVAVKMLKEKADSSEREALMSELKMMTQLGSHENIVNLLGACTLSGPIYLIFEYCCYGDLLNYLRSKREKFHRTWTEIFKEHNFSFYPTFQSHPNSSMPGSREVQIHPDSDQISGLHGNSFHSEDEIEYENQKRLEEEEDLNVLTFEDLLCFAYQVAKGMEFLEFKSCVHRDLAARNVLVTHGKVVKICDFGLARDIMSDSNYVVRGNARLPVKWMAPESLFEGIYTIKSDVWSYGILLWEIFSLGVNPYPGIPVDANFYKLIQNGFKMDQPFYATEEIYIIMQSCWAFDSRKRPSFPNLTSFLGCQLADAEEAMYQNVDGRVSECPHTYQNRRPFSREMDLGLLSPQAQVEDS

`COC(=O)CC[C@H](NC(=O)c1c(C)[nH]c(/C=C2\C(=O)Nc3ccc(C(=O)N[C@H](Cc4ccccc4)C(=O)O)cc32)c1C)C(=O)OC`: the inhibition was 74.2% in [1] and > 100% in [3]. The values for the logD at 1 h in series [2], in series [5] and in series [6] were 1.58, 4.07 and -0.32, respectively. This compound gave a pKa at up to 50 µM in series [4] of 3.01.
Consider `COC(=O)CC[C@@H](NC(=O)c1ccc2c(c1)/C(=C/c1[nH]c(C)c(C(=O)O)c1C)C(=O)N2)C(=O)OC`, for which the inhibition in [1] is 80.6%; in series [3], 12.1%. This compound also registered a pKa at up to 50 µM in [4] of 5.47.
Consider `COC(=O)[C@H](Cc1ccccc1)NC(=O)c1ccc2c(c1)/C(=C/c1[nH]c(C)c(C(=O)N[C@@H](Cc3ccccc3)C(=O)OC)c1C)C(=O)N2`, for which the CHI in [7] came out at 91; in series [8], 92; in series [11] it was 91; in [12] it was 90. The inhibition worked out at 28.9% in series [1] and 92.3% in series [3]. Further, the solubility at 24 h, 120 µM in series [9] and in [10] was < 1 µM each time. Further, it took 10.9 µM to reach half-maximal inhibition in series [13] (IC50).
As for `COC(=O)CC[C@H](NC(=O)c1ccc2c(c1)/C(=C/c1[nH]c(C)c(C(=O)N[C@@H](Cc3ccccc3)C(=O)O)c1C)C(=O)N2)C(=O)OC`, the CHI in series [7] is reported as 46; in [8] it was 67; in series [11], 50; in series [12] it was 49. Moreover, the inhibition is 58.7% in series [1] and > 100% in [3]. Besides, the log distribution coefficient (logD) at 1 h in [2] was 1.16; in series [5] it was 3.62; in series [6] it was -0.74. The compound further returned a pKa at up to 50 µM in series [4] of 3.04. In addition, the solubility at 24 h, 120 µM in [9] was determined as 100 µM (≈ 63.1 µg/mL); in [10] it was 30 µM (≈ 18.9 µg/mL).
Regarding `COC(=O)[C@H](Cc1ccccc1)NC(=O)c1ccc2c(c1)/C(=C/c1[nH]c(C)c(C(=O)O)c1C)C(=O)N2`, the CHI in [7] was 47; in [8], 73; in [11], 68; in series [12], 56. Moreover, the inhibition in [1] is 69%; in series [3] it was 71.6%. Besides, the solubility at 24 h, 120 µM in series [9] is 20 µM (≈ 9.75 µg/mL); in series [10], < 1 µM. For the same compound, the midpoint of inhibition in [13], the IC50, lay at 3.7 µM.
In the case of `COC(=O)CC[C@H](NC(=O)c1c(C)[nH]c(/C=C2\C(=O)Nc3ccc(C(=O)N[C@@H](Cc4ccccc4)C(=O)OC)cc32)c1C)C(=O)OC`, the CHI in [7] is 77; in series [8], 78; in [11], 79; in [12], 78. Also, the figures for the inhibition in series [1] and in series [3] were 57.3% and 91%, respectively. Also, the solubility at 24 h, 120 µM in [9] and in series [10] was < 1 µM each time. For the same compound, 11.9 µM corresponded to half-maximal inhibition in series [13] (IC50).
Turning to `CCOC(=O)c1c(C)[nH]c(/C=C2\C(=O)Nc3ccc(C(=O)N[C@@H](Cc4ccccc4)C(=O)OC)cc32)c1C`, the CHI in series [7] turned out to be 100; in series [8], 99; in series [11] it was 98; in series [12] it was 98. Moreover, the inhibition in series [1] came to 25%; in [3], 74.2%. Further, the solubility at 24 h, 120 µM in [9] and in series [10] was < 1 µM each time. The same compound yielded an IC50 in [13] of 10.6 µM.
On to `COC(=O)[C@@H](Cc1ccccc1)NC(=O)c1ccc2c(c1)/C(=C/c1[nH]c(C)c(C(=O)N[C@@H](Cc3ccccc3)C(=O)O)c1C)C(=O)N2`, for which the results for the inhibition in [1] and in series [3] were 74.2% and > 100%, respectively. Moreover, the values for the pH-dependent lipophilicity (logD) at 1 h in series [2], in series [5] and in series [6] were 3.18, 5.68 and 1.28, respectively. Besides, in [4], the pKa at up to 50 µM was found to be 3. The compound further returned an IC50 in series [13] of 13 µM.
Consider `Cc1[nH]c(/C=C2\C(=O)Nc3ccc(C(=O)N[C@H](Cc4ccccc4)C(=O)O)cc32)c(C)c1C(=O)N[C@@H](Cc1ccccc1)C(=O)O`, for which the inhibition in series [1] was 74.2%; in series [3] it was > 100%. In addition, the logD at 1 h is 0.62 in [2], 5.62 in series [5] and -3.18 in series [6]. Moreover, the pKa at up to 50 µM in series [4] came out at 3.
Take `COC(=O)[C@H](Cc1ccccc1)NC(=O)c1c(C)[nH]c(/C=C2\C(=O)Nc3ccc(C(=O)O)cc32)c1C`: the CHI in series [7] amounted to 49; in series [8], 73; in [11], 59; in series [12], 52. Moreover, the inhibition in [1] is 85.8%; in series [3] it was 98.7%. The logD at 1 h worked out at 3.38 in [2], 4.32 in series [5] and 1.53 in series [6]. The compound also showed a pKa at up to 50 µM in series [4] of 4.61. Besides, the solubility at 24 h, 120 µM was 100 µM (≈ 48.8 µg/mL) in series [9] and < 5 µM in [10].
For `COC(=O)CC[C@H](NC(=O)c1ccc2c(c1)/C(=C/c1[nH]c(C)c(C(=O)N[C@@H](Cc3ccccc3)C(=O)OC)c1C)C(=O)N2)C(=O)OC`, the CHI in series [7], in [8], in [11] and in [12] was 79 in each case. For the same compound, the inhibition was 19.9% in [1] and 79.4% in series [3]. The solubility at 24 h, 120 µM in series [9] and in series [10] was < 1 µM each time. Also, in series [13], the 50% inhibitory concentration (IC50) came to 17.7 µM.
As to `COC(=O)CC[C@H](NC(=O)c1c(C)[nH]c(/C=C2\C(=O)Nc3ccc(C(=O)OC)cc32)c1C)C(=O)OC`, the CHI in [7], in [8], in series [11] and in series [12] was 73 throughout. Also, the inhibition in [1] is 87%; in [3], 92.2%. The solubility at 24 h, 120 µM in series [9] and in [10] was < 5 µM in each case. The compound also displayed an IC50 in series [13] of 0.08 µM.
In the case of `COC(=O)c1ccc2c(c1)/C(=C/c1[nH]c(C)c(C(=O)N[C@@H](Cc3ccccc3)C(=O)O)c1C)C(=O)N2`, the CHI is on record as 51 in [7], 76 in series [8], 54 in [11] and 53 in series [12]. Besides, the values for the inhibition in series [1] and in series [3] were 90.9% and > 100%, respectively. For the same compound, the logD at 1 h amounted to 2.23 in series [2], 4.73 in series [5] and 0.33 in series [6]. In series [4], this compound came in with a pKa at up to 50 µM of 3. Moreover, the solubility at 24 h, 120 µM was ≥ 120 µM in series [9] and < 5 µM in series [10]. The compound also yielded a half-maximal inhibitory concentration (IC50) in series [13] of 2.2 µM.
On to `COC(=O)[C@H](Cc1ccccc1)NC(=O)c1ccc2c(c1)/C(=C/c1[nH]c(C)c(C(=O)N[C@@H](Cc3ccccc3)C(=O)O)c1C)C(=O)N2`, for which the CHI is on record as 57 in series [7], 80 in series [8], 60 in series [11] and 59 in [12]. Also, the inhibition in series [1] is 58.6%; in [3] it was > 100%. Also, the solubility at 24 h, 120 µM in [9] worked out at 70 µM (≈ 44.4 µg/mL); in series [10], 30 µM (≈ 19 µg/mL). The IC50 in series [13] came to 24.3 µM.
As to `COC(=O)c1ccc2c(c1)/C(=C/c1[nH]c(C)c(C(=O)N[C@@H](Cc3ccccc3)C(=O)OC)c1C)C(=O)N2`, the CHI was 89 in [7], 89 in series [8], 89 in series [11] and 88 in series [12]. The inhibition in [1] came out at 45.7%; in series [3], 79.3%. For the same compound, the solubility at 24 h, 120 µM in [9] was < 5 µM; in series [10], < 1 µM. Moreover, inhibition in [13] was half-maximal at 0.5 µM (IC50).
As for `COC(=O)CC[C@@H](NC(=O)c1ccc2c(c1)/C(=C/c1[nH]c(C)c(C(=O)N[C@H](CCC(=O)OC)C(=O)OC)c1C)C(=O)N2)C(=O)OC`, the inhibition in [1] amounted to 62.5%; in series [3] it was 75.4%. Also, the logD at 1 h in [2], in series [5] and in [6] was 3.36 throughout.
As to `Cc1[nH]c(/C=C2\C(=O)Nc3ccccc32)c(C)c1CCC(=O)O` [ORANTINIB], the CHI in series [7] is 42; in series [8] it was 75; in series [11], 59; in series [12], 47. Also, the inhibition is 76.7% in series [1] and > 100% in [3]. Moreover, the log distribution coefficient (logD) at 1 h was 3.18 in series [2], 4.6 in series [5] and 1.3 in [6]. In addition, the pKa at up to 50 µM in [4] stood at 4.1. In addition, in [9], the solubility at 24 h, 120 µM is ≥ 120 µM. The compound also showed a solubility in series [10] (buffer, pH 5.5, 24 h, 120 µM) of 5 µM (≈ 1.55 µg/mL). Also, the half-maximal inhibitory concentration (IC50) in series [13] was determined as 3.9 µM.
